Experimental data collected from several papers.
Lines come from different studies, so protocols differ. pIC50: −log10 of the molar value.
Effect on: cell growth or viability

Structure (SMILES)	cell line	assay	conditions	quantity	value
Nc1nc(F)nc2c1ncn2[C@@H]1O[C@H](CO)[C@@H](O)[C@@H]1O	LLC-MK2		5 days	CC50	54.1 µM
COc1ccc(C[C@H](NC(=O)[C@H](C)NC(=O)CN2CCOCC2)C(=O)N[C@@H](Cc2ccccc2)C(=O)C(=O)Nc2ccccc2)cc1	Caco-2	ATP luminescence	48 h	CC50	16.2 µM
CC=C1[C@H]2C=C(C)C[C@]1(N)c1cc(CC)c(=O)[nH]c1C2	IMR-90	MTT	100 µM, 24 h	cell death	2.2%
O=c1c(O[C@@H]2O[C@H](CO)[C@@H](O)[C@H](O)[C@H]2O)c(-c2ccc(O)cc2)oc2cc(O)cc(O)c12	RD	WST-1		pIC50	4.31
CC(C)(C)NC(=O)N[C@H](C(=O)N1C[C@H]2[C@@H]([C@H]1C(=O)NC(CC1CCC1)C(=O)C(N)=O)C2(C)C)C(C)(C)C (some centres unmarked)	Caco-2	neutral red	48 h	CC50	> 100 µM
Nc1nc(F)nc2c1ncn2[C@@H]1O[C@H](COP(=O)(O)O)[C@@H](O)[C@@H]1O	LLC-MK2		5 days	CC50	60.6 µM
CC(C)C[C@@H](C=O)NC(=O)[C@H](CC(C)C)NC(=O)[C@H](CC(C)C)NC(=O)OCc1ccccc1	Caco-2	neutral red	48 h	CC50	< 0.15 µM
CC=C1[C@H]2C=C(C)C[C@]1(N(C)C)c1ccc(OC)nc1C2	IMR-90	MTT	100 µM, 24 h	cell death	5.5%
